Data taken from ChEMBL document CHEMBL1142492 (J Med Chem, 2008).

Columns and labels:
[1] = target: Serine/threonine-protein kinase Chk1 (Homo sapiens) (UniProt O14757); assay: Inhibition of CHEK1 at 3 uM
[2] = target: Cyclin-dependent kinase 17 (Homo sapiens) (UniProt Q00537); assay: Inhibition of PCTK2 at 3 uM
[3] = target: Serine/threonine-protein kinase 33 (Homo sapiens) (UniProt Q9BYT3); assay: Inhibition of STK33 at 3 uM
[4] = target: AP2-associated protein kinase 1 (Homo sapiens) (UniProt Q2M2I8); assay: Inhibition of AAK1 at 3 uM
[5] = target: Activin receptor type-2A (Homo sapiens) (UniProt P27037); assay: Inhibition of ACVR2A at 3 uM
[6] = target: Casein kinase I isoform gamma-2 (Homo sapiens) (UniProt P78368); assay: Inhibition of CSNK1G2 at 3 uM
[7] = target: Protein kinase C theta type (Homo sapiens) (UniProt Q04759); assay: Inhibition of PRKCQ at 3 uM
[8] = target: Casein kinase I isoform gamma-1 (Homo sapiens) (UniProt Q9HCP0); assay: Inhibition of CSNK1G1 at 3 uM
[9] = target: Serine/threonine-protein kinase DCLK3 (Homo sapiens) (UniProt Q9C098); assay: Inhibition of DCAMKL3 at 3 uM
[10] = target: Receptor-interacting serine/threonine-protein kinase 4 (Homo sapiens) (UniProt P57078); assay: Inhibition of RIPK4 at 3 uM
[11] = target: Serine/threonine-protein kinase 17B (Homo sapiens) (UniProt O94768); assay: Inhibition of DRAK2 at 3 uM
[12] = target: Serine/threonine-protein kinase BRSK1 (Homo sapiens) (UniProt Q8TDC3); assay: Inhibition of BRSK1 at 3 uM
[13] = target: D(2) dopamine receptor (Homo sapiens) (UniProt P14416); assay: Inhibition of human dopamine D2S receptor at 3 uM
How it was run: (§1)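 Counter-screen binding/enzyme panel at single 3 μM, n=2; results as percent inhibition. Species per target as listed (rat NMDA, GABAA sites; human receptors, transporters; rabbit ACE).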

[14] = system: Epidermal growth factor receptor (Homo sapiens), P00533 [G719S]; assay: Inhibition of EGFR G719S mutant at 3 uM; type: protein assay
[15] = target: Cysteinyl leukotriene receptor 1 (Homo sapiens) (UniProt Q9Y271); assay: Inhibition of human CysLT1 receptor at 3 uM
[16] = Clearance in Sprague-Dawley rat at 1 mg/kg, iv; conditions: in vivo
[17] = target: Dual specificity mitogen-activated protein kinase kinase 3 (Homo sapiens) (UniProt P46734); assay: Inhibition of MEK3 at 3 uM
[18] = target: Platelet-derived growth factor receptor alpha (Homo sapiens) (UniProt P16234); assay: Inhibition of PDGFRA at 3 uM
[19] = target: Serine/threonine-protein kinase pim-3 (Homo sapiens) (UniProt Q86V86); assay: Inhibition of PIM3 at 3 uM
[20] = target: D(3) dopamine receptor (Homo sapiens) (UniProt P35462); assay: Inhibition of human dopamine D3 receptor at 3 uM; how it was run: as §1
[21] = target: Cyclin-dependent kinase 16 (Homo sapiens) (UniProt Q00536); assay: Inhibition of PCTK1 at 3 uM
[22] = target: RAC-alpha serine/threonine-protein kinase (Homo sapiens, UniProt P31749); assay: Inhibition of AKT1 at 3 uM
[23] = target: Casein kinase I isoform alpha-like (Homo sapiens) (UniProt Q8N752); assay: Inhibition of CSNK1A1L at 3 uM
[24] = target: Casein kinase II subunit alpha (Homo sapiens) (UniProt P68400); assay: Inhibition of CSNK2A1 at 3 uM
[25] = target: Serine/threonine-protein kinase 32B (Homo sapiens) (UniProt Q9NY57); assay: Inhibition of YANK2 at 3 uM
[26] = target: Serine/threonine-protein kinase PAK 6 (Homo sapiens) (UniProt Q9NQU5); assay: Inhibition of PAK6 at 3 uM
[27] = target: ALK tyrosine kinase receptor (Homo sapiens) (UniProt Q9UM73); assay: Inhibition of ALK at 3 uM
[28] = target: Mitogen-activated protein kinase kinase kinase 10 (Homo sapiens) (UniProt Q02779); assay: Inhibition of MLK2 at 3 uM
[29] = target: Calcium/calmodulin-dependent protein kinase type II subunit delta (Homo sapiens) (UniProt Q13557); assay: Inhibition of CAMK2D at 3 uM
[30] = target: T1, Epidermal growth factor receptor (Homo sapiens) (UniProt P04626+P00533+Q15303+P21860); assay: Inhibition of EGFR L747-T751del,Sins mutant at 3 uM; type: protein assay
[31] = target: Interferon-induced, double-stranded RNA-activated protein kinase (Homo sapiens) (UniProt P19525); assay: Inhibition of PRKR at 3 uM
[32] = target: Serine/threonine-protein kinase PLK1 (Homo sapiens) (UniProt P53350); assay: Inhibition of PLK1 at 3 uM
[33] = target: Myosin light chain kinase, smooth muscle (Homo sapiens) (UniProt Q15746); assay: Inhibition of MLCK at 3 uM
[34] = target: Mitogen-activated protein kinase 12 (Homo sapiens) (UniProt P53778); assay: Inhibition of p38-gamma at 3 uM
[35] = target: Myosin-IIIa (Homo sapiens) (UniProt Q8NEV4); assay: Inhibition of MYO3A at 3 uM
[36] = target: LIM domain kinase 2 (Homo sapiens) (UniProt P53671); assay: Inhibition of LIMK2 at 3 uM
[37] = target: Activin receptor type-1-like (Homo sapiens) (UniProt P37023); assay: Inhibition of ACVRL1 at 3 uM
[38] = target: Proto-oncogene tyrosine-protein kinase receptor Ret (Homo sapiens) (UniProt P07949); assay: Inhibition of RET at 3 uM
[39] = target: Serine/threonine-protein kinase 36 (Homo sapiens) (UniProt Q9NRP7); assay: Inhibition of STK36 at 3 uM
[40] = target: Cyclin-dependent kinase 19 (Homo sapiens) (UniProt Q9BWU1); assay: Inhibition of CDK11 at 3 uM
[41] = target: NUAK family SNF1-like kinase 2 (Homo sapiens) (UniProt Q9H093); assay: Inhibition of SNARK at 3 uM
[42] = target: Calcium/calmodulin-dependent protein kinase kinase 2 (Homo sapiens) (UniProt Q96RR4); assay: Inhibition of CAMKK2 at 3 uM
[43] = target: Calcium/calmodulin-dependent protein kinase type IV (Homo sapiens) (UniProt Q16566); assay: Inhibition of CAMK4 at 3 uM
[44] = target: T1, Epidermal growth factor receptor (Homo sapiens); assay: Inhibition of EGFR L747-E749del,A750P mutant at 3 uM; type: protein assay
[45] = target: Cyclin-dependent kinase 14 (Homo sapiens) (UniProt O94921); assay: Inhibition of PFTK1 at 3 uM
[46] = target: Protein-tyrosine kinase 2-beta (Homo sapiens) (UniProt Q14289); assay: Inhibition of PTK2B at 3 uM
[47] = target: Mitogen-activated protein kinase kinase kinase 5 (Homo sapiens) (UniProt Q99683); assay: Inhibition of MAP3K5 at 3 uM

Serine/threonine-protein kinase 36 (Homo sapiens), sequence (Q9NRP7 whole entry): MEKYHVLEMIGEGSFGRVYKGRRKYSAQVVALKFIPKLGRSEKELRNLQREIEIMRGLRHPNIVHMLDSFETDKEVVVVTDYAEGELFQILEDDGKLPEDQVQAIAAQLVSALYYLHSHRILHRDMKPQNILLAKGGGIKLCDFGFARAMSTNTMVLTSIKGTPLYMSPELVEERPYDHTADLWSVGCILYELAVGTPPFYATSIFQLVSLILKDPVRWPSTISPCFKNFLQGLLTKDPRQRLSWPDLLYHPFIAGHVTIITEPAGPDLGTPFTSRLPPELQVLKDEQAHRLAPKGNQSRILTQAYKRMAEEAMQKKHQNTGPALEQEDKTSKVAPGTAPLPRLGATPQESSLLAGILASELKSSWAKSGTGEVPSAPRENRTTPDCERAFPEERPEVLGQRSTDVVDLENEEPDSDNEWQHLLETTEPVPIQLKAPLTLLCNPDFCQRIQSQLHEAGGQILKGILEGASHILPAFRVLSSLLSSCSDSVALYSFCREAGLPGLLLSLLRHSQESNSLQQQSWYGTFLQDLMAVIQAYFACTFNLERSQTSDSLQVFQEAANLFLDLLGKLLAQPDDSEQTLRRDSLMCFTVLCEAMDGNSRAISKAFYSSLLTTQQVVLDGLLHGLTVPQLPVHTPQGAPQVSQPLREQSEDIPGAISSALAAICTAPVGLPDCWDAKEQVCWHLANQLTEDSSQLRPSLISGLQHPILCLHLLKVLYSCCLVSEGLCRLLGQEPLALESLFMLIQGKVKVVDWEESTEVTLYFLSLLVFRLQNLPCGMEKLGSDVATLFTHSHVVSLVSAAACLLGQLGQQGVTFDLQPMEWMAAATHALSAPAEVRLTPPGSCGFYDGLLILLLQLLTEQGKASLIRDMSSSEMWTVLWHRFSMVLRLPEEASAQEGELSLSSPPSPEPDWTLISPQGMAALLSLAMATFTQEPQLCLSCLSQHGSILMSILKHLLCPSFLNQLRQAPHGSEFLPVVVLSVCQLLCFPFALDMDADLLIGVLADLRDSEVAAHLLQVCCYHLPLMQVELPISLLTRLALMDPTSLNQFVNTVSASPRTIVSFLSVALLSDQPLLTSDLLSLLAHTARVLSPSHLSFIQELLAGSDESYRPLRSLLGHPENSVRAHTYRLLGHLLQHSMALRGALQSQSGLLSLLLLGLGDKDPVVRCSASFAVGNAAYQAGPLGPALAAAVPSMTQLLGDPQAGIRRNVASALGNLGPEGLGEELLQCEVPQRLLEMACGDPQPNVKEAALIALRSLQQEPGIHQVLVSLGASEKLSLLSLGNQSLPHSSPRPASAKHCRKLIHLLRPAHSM
Serine/threonine-protein kinase 33 (Homo sapiens), sequence (Q9BYT3 whole entry, looked up): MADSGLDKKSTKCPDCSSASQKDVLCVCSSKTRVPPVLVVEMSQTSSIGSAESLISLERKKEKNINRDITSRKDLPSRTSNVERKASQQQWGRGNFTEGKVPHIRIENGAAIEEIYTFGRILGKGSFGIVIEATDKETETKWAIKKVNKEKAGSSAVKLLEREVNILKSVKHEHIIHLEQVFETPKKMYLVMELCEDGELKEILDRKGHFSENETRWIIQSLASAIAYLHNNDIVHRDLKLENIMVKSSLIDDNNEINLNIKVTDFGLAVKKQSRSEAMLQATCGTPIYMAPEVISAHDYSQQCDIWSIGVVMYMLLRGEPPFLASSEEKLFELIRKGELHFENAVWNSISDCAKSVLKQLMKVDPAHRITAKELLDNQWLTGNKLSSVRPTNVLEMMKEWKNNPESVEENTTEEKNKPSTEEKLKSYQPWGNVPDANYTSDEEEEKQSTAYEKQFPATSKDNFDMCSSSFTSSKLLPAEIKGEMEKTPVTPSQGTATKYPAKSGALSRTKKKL
Cyclin-dependent kinase 17 (Homo sapiens), sequence (Q00537 whole entry, looked up): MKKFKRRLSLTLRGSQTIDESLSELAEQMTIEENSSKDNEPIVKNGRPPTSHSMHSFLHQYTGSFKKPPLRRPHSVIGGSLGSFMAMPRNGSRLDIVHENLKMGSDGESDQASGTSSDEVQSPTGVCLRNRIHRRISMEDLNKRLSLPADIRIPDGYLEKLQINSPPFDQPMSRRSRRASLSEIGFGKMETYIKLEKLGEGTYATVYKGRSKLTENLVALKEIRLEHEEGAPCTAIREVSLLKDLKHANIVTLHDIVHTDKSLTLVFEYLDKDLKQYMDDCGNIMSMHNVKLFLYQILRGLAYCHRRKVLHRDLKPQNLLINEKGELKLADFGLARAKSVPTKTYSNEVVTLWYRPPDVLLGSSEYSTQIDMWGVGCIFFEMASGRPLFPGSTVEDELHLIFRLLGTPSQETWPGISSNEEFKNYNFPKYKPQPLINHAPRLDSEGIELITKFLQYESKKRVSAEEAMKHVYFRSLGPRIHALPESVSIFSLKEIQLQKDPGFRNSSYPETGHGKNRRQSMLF
Calcium/calmodulin-dependent protein kinase type IV (Homo sapiens), sequence (Q16566 whole entry): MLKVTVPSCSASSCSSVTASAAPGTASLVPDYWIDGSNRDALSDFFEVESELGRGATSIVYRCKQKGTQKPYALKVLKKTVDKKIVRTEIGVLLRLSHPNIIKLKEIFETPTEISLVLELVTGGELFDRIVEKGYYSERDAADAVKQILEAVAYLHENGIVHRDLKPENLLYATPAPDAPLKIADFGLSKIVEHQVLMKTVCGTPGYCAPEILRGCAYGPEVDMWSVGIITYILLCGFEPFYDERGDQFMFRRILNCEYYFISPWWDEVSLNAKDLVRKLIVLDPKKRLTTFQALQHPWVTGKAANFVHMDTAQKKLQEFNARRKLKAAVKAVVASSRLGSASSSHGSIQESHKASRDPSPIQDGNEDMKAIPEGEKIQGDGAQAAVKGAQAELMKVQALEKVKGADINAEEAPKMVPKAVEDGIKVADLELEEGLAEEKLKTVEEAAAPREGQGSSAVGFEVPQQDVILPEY
Protein kinase C theta type (Homo sapiens), sequence (Q04759 whole entry, looked up, canonical isoform): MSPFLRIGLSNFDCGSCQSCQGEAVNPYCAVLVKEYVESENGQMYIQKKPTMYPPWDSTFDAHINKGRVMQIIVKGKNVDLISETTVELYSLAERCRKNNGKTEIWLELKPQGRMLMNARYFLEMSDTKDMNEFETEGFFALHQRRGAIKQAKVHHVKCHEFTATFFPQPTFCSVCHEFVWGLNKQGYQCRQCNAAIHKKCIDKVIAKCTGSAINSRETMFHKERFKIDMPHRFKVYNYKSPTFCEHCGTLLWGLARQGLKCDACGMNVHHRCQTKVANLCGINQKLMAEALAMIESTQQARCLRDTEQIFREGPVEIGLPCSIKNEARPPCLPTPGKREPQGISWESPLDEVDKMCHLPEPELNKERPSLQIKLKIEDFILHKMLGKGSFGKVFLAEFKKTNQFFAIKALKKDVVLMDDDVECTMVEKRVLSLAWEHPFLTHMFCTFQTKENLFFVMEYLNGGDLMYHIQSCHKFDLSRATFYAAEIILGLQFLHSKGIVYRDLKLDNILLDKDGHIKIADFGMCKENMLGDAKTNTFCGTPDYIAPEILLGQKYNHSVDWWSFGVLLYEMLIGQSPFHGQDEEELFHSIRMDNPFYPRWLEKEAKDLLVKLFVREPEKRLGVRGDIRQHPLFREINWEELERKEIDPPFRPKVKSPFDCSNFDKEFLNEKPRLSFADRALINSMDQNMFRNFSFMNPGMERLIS
Proto-oncogene tyrosine-protein kinase receptor Ret (Homo sapiens), sequence (P07949 whole entry): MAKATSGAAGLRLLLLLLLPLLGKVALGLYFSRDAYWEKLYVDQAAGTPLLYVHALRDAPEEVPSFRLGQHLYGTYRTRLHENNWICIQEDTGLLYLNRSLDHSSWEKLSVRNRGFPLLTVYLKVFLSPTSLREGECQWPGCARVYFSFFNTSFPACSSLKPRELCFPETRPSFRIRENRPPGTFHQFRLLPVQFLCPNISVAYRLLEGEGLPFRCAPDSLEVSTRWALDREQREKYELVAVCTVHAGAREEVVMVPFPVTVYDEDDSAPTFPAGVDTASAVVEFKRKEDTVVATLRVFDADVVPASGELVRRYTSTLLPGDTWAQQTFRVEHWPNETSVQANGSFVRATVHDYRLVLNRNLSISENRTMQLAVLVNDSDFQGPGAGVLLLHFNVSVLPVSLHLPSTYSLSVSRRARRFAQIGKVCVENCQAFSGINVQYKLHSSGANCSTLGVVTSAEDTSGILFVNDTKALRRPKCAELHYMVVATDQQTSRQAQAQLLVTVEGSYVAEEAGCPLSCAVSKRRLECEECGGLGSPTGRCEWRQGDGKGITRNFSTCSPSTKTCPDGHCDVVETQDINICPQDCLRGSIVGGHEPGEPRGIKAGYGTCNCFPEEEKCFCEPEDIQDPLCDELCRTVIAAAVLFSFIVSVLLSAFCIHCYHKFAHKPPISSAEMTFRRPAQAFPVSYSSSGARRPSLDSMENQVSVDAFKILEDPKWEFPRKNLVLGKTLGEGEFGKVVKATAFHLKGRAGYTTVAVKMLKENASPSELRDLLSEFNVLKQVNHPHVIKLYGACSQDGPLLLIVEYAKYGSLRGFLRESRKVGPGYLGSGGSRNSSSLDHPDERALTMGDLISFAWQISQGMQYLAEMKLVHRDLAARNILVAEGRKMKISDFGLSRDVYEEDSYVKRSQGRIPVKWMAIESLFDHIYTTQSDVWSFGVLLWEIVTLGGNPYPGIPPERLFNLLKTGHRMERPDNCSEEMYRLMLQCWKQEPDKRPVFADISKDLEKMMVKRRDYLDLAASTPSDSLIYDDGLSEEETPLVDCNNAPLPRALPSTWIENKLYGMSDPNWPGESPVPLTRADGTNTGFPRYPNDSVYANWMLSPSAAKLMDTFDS
Serine/threonine-protein kinase 17B (Homo sapiens), sequence (O94768 whole entry): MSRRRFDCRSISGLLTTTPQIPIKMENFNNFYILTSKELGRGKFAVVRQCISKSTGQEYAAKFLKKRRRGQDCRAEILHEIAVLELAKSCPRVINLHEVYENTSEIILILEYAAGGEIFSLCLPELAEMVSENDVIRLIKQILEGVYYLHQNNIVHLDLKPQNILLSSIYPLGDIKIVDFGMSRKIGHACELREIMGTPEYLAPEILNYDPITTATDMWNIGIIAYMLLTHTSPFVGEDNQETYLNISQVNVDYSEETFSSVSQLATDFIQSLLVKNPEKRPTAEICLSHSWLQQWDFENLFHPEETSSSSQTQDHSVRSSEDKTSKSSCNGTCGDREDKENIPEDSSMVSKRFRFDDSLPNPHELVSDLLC

CN(C)CCOc1cc(-c2cn[nH]c2)ccc1NC(=O)C1COc2ccccc2O1 (configuration not stated) [SR-3677]
61 mL/min/kg: clearance [16]
0%: inhibition [15]
6%: inhibition [13]
< 10%: inhibition [1] | inhibition [2] | inhibition [3] | inhibition [4] | inhibition [5] | inhibition [6] | inhibition [7] | inhibition [8] | inhibition [9] | inhibition [10] | inhibition [11] | inhibition [12] | inhibition [14] | inhibition [17] | inhibition [18] | inhibition [19] | inhibition [21] | inhibition [22] | inhibition [23] | inhibition [24] | inhibition [25] | inhibition [26] | inhibition [27] | inhibition [28] | inhibition [29] | inhibition [30] | inhibition [31] | inhibition [32] | inhibition [33] | inhibition [34] | inhibition [35] | inhibition [36] | inhibition [37] | inhibition [38] | inhibition [39] | inhibition [40] | inhibition [41] | inhibition [42] | inhibition [43] | inhibition [44] | inhibition [45] | inhibition [46] | inhibition [47]
15%: inhibition [20]
